The results in this text go back to ChEMBL document CHEMBL4190193, “Stachybotrysins A-G, Phenylspirodrimane Derivatives from the Fungus Stachybotrys chartarum” (J Nat Prod, 2017).

One assay relates to HepG2. The assay can be described thus: Cytotoxicity against human HepG2 cells assessed as reduction in cell viability after 96 hrs by MTT assay. Format: cell-based. The settings on record: HepG2, 96 h. A digest of the protocol: (§1)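 MTT assay. Cells were grown in RPMI 1640 with 10% FBS, penicillin and streptomycin at 37 °C under 5% CO2, then seeded at 1200 cells/well. Compounds were added after 24 h at 10−4 to 10−8 M (five concentrations, final DMSO 0.1% v/v) and incubated 96 h. Absorbance was read at 570 nm. Paclitaxel was the positive control, with triplicates per concentration; IC50 was calculated from these.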

Assay [1] concerns Human immunodeficiency virus 1. The assay is described as follows: Antiviral activity against VSV-G pseudotyped HIV1 infected in human SupT1 cells after 48 hrs by firefly luciferase reporter gene assay. Format: functional, organism-based. The settings on record: Human immunodeficiency virus 1, SUP-T1, 48 h. Summed up:
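293T cells (2 × 105) cotransfected with 0.6 μg pNL-Luc-E−-Vpu− and 0.4 μg pHIT/G. Supernatant harvested at 48 h, 0.45 μm filtered, capsid p24 quantified by antigen-capture ELISA. SupT1 cells infected at MOI 1, 37 °C, 48 h, with compound at several concentrations, each in triplicate. Efavirenz as control. Inhibition measured by firefly luciferase; IC50 calculated from it.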

The subject of another assay is Influenza A virus. The assay is described as follows: Antiviral activity against VSV-G pseudotyped Influenza A virus infected in human SupT1 cells after 48 hrs by firefly luciferase reporter gene assay. It counts as functional, organism-based. The settings on record: SUP-T1, 48 h.
Another assay relates to BGC-823. The assay can be described thus: Cytotoxicity against human BGC823 cells assessed as reduction in cell viability after 96 hrs by MTT assay. It counts as cell-based. Particulars: BGC-823, 96 h. Summed up: as §1
The subject of another assay is NCI-H460. The assay is described as follows: Cytotoxicity against human NCI-H460 cells assessed as reduction in cell viability after 96 hrs by MTT assay. Format: cell-based. Particulars: NCI-H460, 96 h. A digest of the protocol: as §1

With `CC(=O)C[C@@H]1OCc2cc(O)c3c(c21)O[C@]1(C3)[C@H](C)CC[C@H]2C(C)(C)[C@H](O)CC[C@@]21C`, the IC50 was 24.6 µM in the assay with HepG2, 15.6 to 20.5 µM in assay [1] and 12.4 to 23.4 µM in the assay on Influenza A virus.
In the case of `CC(=O)/C=C/c1c(CO)cc(O)c2c1O[C@]1(C2)[C@H](C)CC[C@H]2C(C)(C)[C@H](O)CC[C@@]21C`, in the assay with Influenza A virus, the IC50 lay in the range of 12.4 to 23.4 µM.
`CC(=O)O[C@@H]1CC[C@@]2(C)[C@@H](CC[C@@H](C)[C@]23Cc2c(O)cc(CO)c(C=O)c2O3)C1(C)C` gave an IC50 in assay [1] of 15.6 to 20.5 µM.
In the case of `C=C1CC[C@H]2C(C)(C)[C@H](O)CC[C@]2(C)[C@@]12Cc1c(O)cc(COC(C)=O)c(C=O)c1O2`, in assay [1], the IC50 is 15.6 to 20.5 µM.
`Cc1cc(O)c2c(c1C=O)O[C@]1(C2)[C@H](C)CC[C@H]2C(C)(C)[C@H](O)CC[C@@]21C`: the IC50 is 18.4 µM with HepG2, 21.9 µM with BGC-823, 15.8 µM in the assay on NCI-H460 and 15.6 to 20.5 µM in assay [1].
In turn, `CC(=O)O[C@@H]1CC[C@@]2(C)[C@@H](CC[C@@H](C)[C@]23Cc2c(O)cc4c(c2O3)COC4=O)C1(C)C` showed an IC50 in the assay on Influenza A virus of 12.4 to 23.4 µM.
In the case of `CC(=O)O[C@H]1C(=O)[C@@]2(C)[C@H]([C@H](OC(=O)c3ccccc3)[C@]3(O)C[C@H](OC(=O)[C@H](O)[C@@H](NC(=O)c4ccccc4)c4ccccc4)C(C)=C1C3(C)C)[C@]1(OC(C)=O)CO[C@@H]1C[C@@H]2O` [PACLITAXEL], the IC50 was 0.0063 µM with HepG2, 0.0008 µM in the assay with BGC-823 and 0.001 µM with NCI-H460.
As to `CC(=O)C[C@H]1OCc2cc(O)c3c(c21)O[C@]1(C3)[C@H](C)CC[C@H]2C(C)(C)[C@H](O)CC[C@@]21C`, the IC50 in the assay with Influenza A virus lay in the range of 12.4 to 23.4 µM.
Take `CC(=O)O[C@@H]1CC[C@@]2(C)[C@@H](CC[C@@H](C)[C@]23Cc2c(O)cc(C)c(C=O)c2O3)C1(C)C`: the IC50 in the assay on HepG2 is 24.7 µM; in assay [1], 15.6 to 20.5 µM; with Influenza A virus, 12.4 to 23.4 µM.
Consider `NC(=O)c1ncn([C@@H]2O[C@H](CO)[C@@H](O)[C@H]2O)n1` [RIBAVIRIN], for which, in the assay on Influenza A virus, the IC50 amounted to 0.002 µM.
